Measured values as given in ChEMBL document CHEMBL4130601, “Oxygenated N-Acyl Alanine Methyl Esters (NAMEs) from the Marine Bacterium Roseovarius tolerans EL-164” (2018).
In brackets after ≈: the same amount, converted by molar mass. Activity calls are given as the source filed them. The rule behind the calls is not given here.

What was measured:
Bacillus subtilis = assay: Antibacterial activity against Bacillus subtilis DSM 10 after 16 to 20 hrs by microdilution method; assay type: functional
Summary of the method: (§1)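 Samples were serially diluted from 2 mg/mL stocks and the cells added. Growth was 16−20 h at the optimal temperature (30 or 37 °C). MIC was taken as the lowest concentration with no visible growth.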

Escherichia coli = assay: Antibacterial activity against TolC-deficient Escherichia coli after 16 to 20 hrs by microdilution method; assay type: functional; summary of the method: as §1
Staphylococcus carnosus = assay: Antibacterial activity against Staphylococcus carnosus DSM 20501 after 16 to 20 hrs by microdilution method; assay type: functional; summary of the method: as §1
Micrococcus luteus = assay: Antibacterial activity against Micrococcus luteus DSM 1790 after 16 to 20 hrs by microdilution method; assay type: functional; summary of the method: as §1
Staphylococcus aureus = assay: Antibacterial activity against Staphylococcus aureus Newman after 16 to 20 hrs by microdilution method; assay type: functional; summary of the method: as §1
Pseudomonas putida [1] = assay: Induction of N-acyl-homoserinlactone-related quorum sensing activity in Pseudomonas putida F117 measured up to 5.5 hrs by fluorescence assay
Summary of the method: (§2)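 The sensor strain P. putida F117 (pKRC12) was grown overnight in Luria−Bertani medium with gentamycin (20 μg/mL) at 30 °C, shaking at 160 rpm. Test samples were added at different concentrations.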

Mucor hiemalis = assay: Antibacterial activity against Mucor hiemalis DSM 2656 after 16 to 20 hrs by microdilution method; assay type: functional
Summary of the method: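 The fungus, in mid-log phase, was diluted to about 5 × 10⁵ to 5 × 10⁶ cfu/mL final in Myc medium (1% phytone peptone, 1% glucose, 50 mM HEPES, pH 7.0). Samples were serially diluted from 2 mg/mL stocks. Growth was 16−20 h at 30 or 37 °C. MIC was taken as the lowest concentration with no visible growth.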

Pseudomonas putida [2] = assay: Inhibition of N-acyl-homoserinlactone-related quorum sensing activity in Pseudomonas putida F117 at 5 uM measured up to 5.5 hrs by fluorescence assay; summary of the method: as §2

| MIC (Bacillus subtilis) [µg/mL] | MIC (Escherichia coli) [µg/mL] | MIC (Staphylococcus carnosus) [µg/mL] | MIC (Micrococcus luteus) [µg/mL] | MIC (Staphylococcus aureus) [µg/mL] | Activity (Pseudomonas putida [1]) | MIC (Mucor hiemalis) [µg/mL] | inhibition (Pseudomonas putida [2]) | Structure (SMILES) |
| --- | --- | --- | --- | --- | --- | --- | --- | --- |
| 16 (≈ 45.3 µM) | 16 (≈ 45.3 µM) | 8 (≈ 22.6 µM) | 16 (≈ 45.3 µM) | – | – | – | – | CCCCCC/C=C\CCCCCC(=O)CC(=O)N[C@@H](C)C(=O)OC |
| – | 8 to 16 (≈ 22.5 to 45 µM) | – | 32 to 64 (≈ 90 to 180 µM) | 32 to 64 (≈ 90 to 180 µM) | inactive | 32 to 64 (≈ 90 to 180 µM) | inactive | COC(=O)[C@H](C)NC(=O)CCCCCCC/C=C\CCCCCCO |
| – | – | – | – | – | inactive | – | inactive | CCCCCC/C=C\CCCCCCCC(=O)N[C@@H](C)C(=O)OC |
| 128 (≈ 360 µM) | 16 (≈ 45 µM) | 16 (≈ 45 µM) | 8 (≈ 22.5 µM) | – | – | – | – | CCCCCC/C=C\CCCCCC(O)CC(=O)N[C@@H](C)C(=O)OC (stereo partly specified) |
